HSV replic up = increases HSV replication in cells. HSV replication augmentation in cells, fold increase. maximum fold increase. 220,000 compounds, 0.005% hits. AID 1956; in the data active = maximum fold increase above about 1.5; tested in PC3 cells
Dynein cargo inh = blocks dynein driven cargo transport along microtubules; 3617.4 mouse cells, GR-EGFP nuclear translocation imaging; test concentration mostly 20 µM; stimulated with dexamethasone, 1 µM; hits give low values; z-score, hits read low; 220,000 compounds, 0.47% hits; AID 1381;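 active = plate z-score of nuclear minus cytoplasmic receptor signal below a set negative limit, without overly bright fluorescence or cell loss, cut at about -3.5 in these data, passing the limit was not always enough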;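 also: z-score of nuclear minus cytoplasmic ring GR-EGFP intensity difference per well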
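Also added: dexamethasone, 1.0 µM final. Medium: tet-free, stripped-serum medium. Detection: fixed, Hoechst-stained cells imaged at 10x for EGFP. Read-out: nuclear-to-cytoplasmic GR-EGFP distribution per well. Times: induction 48 h, compound 1 h, agonist 30 min.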
bCat nuc transl = alters nuclear translocation of beta-catenin in HeLa cells; immunofluorescence imaging; nuclear translocation activity, % at 5 µM; 190,000 compounds, 0.3% hits;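 active = nuclear translocation activity above 50% at 5 µM, with a well cell count of 50 or more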;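 also: per-cell ratio of nuclear to cytoplasmic median beta-catenin stain intensity; plate controls were DMSO negative control for no effect and GSK-3 inhibitor IX positive control for full effect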
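Test system: HeLa cells, endogenous beta-catenin; Compound: single 5 µM dose plus 0.02–20 µM confirmation series; Times: compound exposure 24 h at 37°C; Signal: fluorescence imaging of beta-catenin antibody stain plus DAPI; Read-out: % activation, nuclear-to-cytoplasmic median beta-catenin signal ratio per cell.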
MT stabilizer = stabilizes microtubules in HeLa cells. HeLa tubulin immunostaining HCS, 24 h; share of cells brighter than vehicle mean+2SD. % tubulin-high responders, % at 10 µM. 200,000 compounds, 0.83% hits. AID 2205;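 active = plate Z-score above 3 for both tubulin-high and condensed-nucleus cell shares, with cell loss under 80%, at 10 µM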;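 also: anti alpha tubulin signal scored within the nucleus-defined area of each cell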
L major viab = reduces viability of Leishmania major promastigotes. resazurin fluorescence viability. inhibition, % at 10 µM. 200,000 compounds, 9% hits. AID 1063; in the data active = inhibition above about 50%;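 also: promastigotes grown with compound for 44 hours at 28 °C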
Starred values were filed as active, the others as inactive; i = inactive; . = no result given. Most compounds without a hit are left out; they make up all but 8.9% or so of the library.

SMILES	HSV replic up	Dynein cargo inh	bCat nuc transl	MT stabilizer	L major viab
CC(=O)Nc1ccc(C(=O)CSc2cc(C)c3cccc(C)c3n2)cc1	i	0.16	1	2	51*
COc1cc(C(=O)OCC(=O)NC(=O)c2cccn2C)ccc1OC(F)F	i	0.14	0	4	-2
Cc1cc(C)nc(SCCC(=O)N2CCOCC2)n1	i	0.34	-1	2	-4
Cn1c(CCN2CCOCC2)nc2cc(NC(=O)COc3ccc(Cl)cc3)ccc21	i	-0.74	-4	5	20
O=C(N=Nc1c(O)n(Cc2ccccc2)c2ccccc12)c1ccncc1	i	2.1	0	.	.
CCCCCC(=O)Nc1nc(C)c(-c2csc(Nc3cc(OC)ccc3OC)n2)s1	i	1	15	11	51*
CCC(=O)NC(=S)Nc1ccc(NC(=O)c2cccnc2)cc1	i	0.35	-2	.	.
CCCc1nn(C)c2c(=O)[nH]c(-c3cc(S(=O)(=O)N(CCO)CCO)ccc3OCC)nc12	i	0.13	-2	.	.
COc1ccc(/C=N/N=C2/SCC(=O)N2Cc2ccccc2)cc1	i	0.092	0	.	.
CC(C)C(=O)N(c1cc2sc(=O)oc2c2ccccc12)S(=O)(=O)c1cccs1	i	0.029	-2	1	50*
COc1nc(N(C)C)nc(-n2nnc(C(C)=O)c2C)n1	i	0.23	-2	5	3
Cc1ccc(NC(=O)C2C(c3ccccc3)C2(Cl)Cl)c(C)c1 (stereo not given)	i	-1	-2	2	41
CCN(c1ccccc1)S(=O)(=O)c1ccc(OC)c(NC(=O)CN(C)C)c1	i	-0.59	0	3	16
CSc1nnc(C)c(/C=C/NOCc2ccc(Cl)cc2)n1	i	0.43	5	6	18
CCc1nc2ccccc2c(C(=O)Oc2cccc3cccnc23)c1C	i	-1.5	0	3	2
CCOC(=O)C1=C(CC)Nc2ccccc2N=C1NC(=O)Nc1ccc(Cl)c(Cl)c1	i	1.2	.	2	97*
Cc1cccc(CS(=O)(=O)Cc2ccc(C(=O)NCc3ccco3)o2)c1	.	1.2	0	5	80*
CCCc1nc(NCc2ccccn2)c2nnn(Cc3ccccc3F)c2n1	.	-1.2	-1	3	5
CC(C)(C)NC(=O)Cn1c(=O)c(=O)n(Cc2ccccc2)c2ccc(Cl)cc21	i	0.21	1	2	58*
COCCN1CCn2c(nc3cc(NC(=O)c4cccs4)ccc32)C1	i	-0.63	3	5	2
COc1ccc(/C=C2\CN(Cc3ccccc3)C/C(=C\c3ccc(OC)cc3)C2=O)cc1	i	-1.7	-1	10	100*
CCn1nc(C)c(CN2CCc3c([nH]c4ccccc34)C2c2ccc(F)c(OC)c2)c1C (stereo not given)	i	-0.94	3	3	74*
O=C(NC1CCCCCC1)c1ccc(CN2CCOCC2)cc1	.	1.2	-1	3	59*
O=C(COC(=O)C1CCC1)Nc1ccccc1Sc1ccccc1	i	-1	-2	3	-5
CCn1cc(CNC(=O)c2cccc([N+](=O)[O-])c2)cn1	i	2.3	0	2	89*
SMILES	HSV replic up	Dynein cargo inh	bCat nuc transl	MT stabilizer	L major viab
CCOc1ccc(NC(=O)NCc2cccnc2)cc1	i	-0.3	-1	6	4
CCOc1cc(/C=C/C(=O)Nc2ccc(C(=O)NCCN(CC)CC)cc2)ccc1OCC(C)C	i	3.6	33	68	53*
CCCNC(=O)Cn1c(=O)cnc2ccccc21	i	2.2	-2	1	0
Cc1cccc(C)c1NC(=O)COc1ccccc1C(=O)Nc1ccc(Br)cn1	i	-0.2	-4	4	47
Cc1ccsc1/C=N/N1CCN(c2ccccn2)CC1	i	-0.37	4	.	.
CC1(C)C2([N+](=O)[O-])CN3CC1([N+](=O)[O-])CN(C2)C3c1ccc(O)c(O)c1 (stereo not given)	i	-0.57	1	.	.
COc1nc(SC)nc(Cl)c1Cc1ccc(OC(C)C)cc1	i	0.65	-4	3	66*
COCc1cc(C)nc(OCC(=O)N/N=C/c2ccc(O)cc2O)c1C#N	.	0.9	1	3	0
CCC(=O)NC(Nc1sc2c(c1C(=O)OC)CCC2)C(Cl)(Cl)Cl (stereo not given)	i	0.18	.	2	73*
COc1ccc(Cn2c(C3CC3)nc3ccc(NC(=O)c4ccco4)cc3c2=O)cc1	i	-0.21	-1	13*	23
CC(C)(C)C(=O)CSc1ncnc2sc3c(c12)CCC3	i	-0.5	-1	4	10
COc1ccc(Nc2nc(C(=O)N3CCc4cc(OC)c(OC)cc4C3)cs2)cc1	i	2.2	2	.	.
O=c1oc2ccccc2cc1-c1nnc(NCc2ccco2)s1	i	1.9	.	20*	-9
COC(=O)C1=CN(CCCN2CCCC2=O)C=C(C(=O)OC)C1c1cccs1	i	-0.33	.	3	-3
CCOC(=O)c1[nH]c2ccc(OC)cc2c1NC(=S)N1CCN(c2ccccc2)CC1	i	1.1	-2	4	77*
O=C(N/N=C/c1ccc([N+](=O)[O-])s1)c1ccncc1	i	-0.97	2	10	100*
CC(C)(C)n1nnnc1C(c1cccnc1)N1CCN(C(=O)c2ccco2)CC1 (stereo not given)	i	-0.85	0	4	68*
O=C(c1ccc2c3c(cccc13)CC2)C1CCCN(Cc2ccccn2)C1 (stereo not given)	i	-0.73	-2	2	64*
CCOc1cc(C=O)c(Br)cc1OC1CCCC1	i	0.064	-2	2	83*
Cc1nc(N2CCCCC2)c2c(C)c(C(=O)Nc3cccc(C(F)(F)F)c3)sc2n1	i	-0.21	1	1	62*
CN(CC(O)COc1ccc(OCC(O)CN(C)C2CCCCC2)cc1)C1CCCCC1 (stereo not given)	i	-0.34	-4	2	63*
COc1ccc(OC)c(NC(=O)c2cnc(Nc3ccccc3OC)c3ccccc23)c1	i	-0.4	-2	19*	6
O=C(c1cccnc1)N(Cc1ccccc1)c1ccccc1	i	0.53	0	3	2
NS(=O)(=O)c1ccc(O)c(NC(=O)c2ccc([N+](=O)[O-])o2)c1	i	-0.026	0	.	.
Fc1ccc(Cn2nnnc2CN2CCN(C3CCCC3)CC2)cc1	i	1.1	3	4	94*
C=CCNc1nc(Nc2ccc(-c3nc4ccccc4o3)cc2)nc(N2CCOCC2)n1	i	-0.017	.	1	98*
O=C(CCCCn1c(=O)c2ccccc2n(Cc2ccccc2)c1=O)NC1CCN(Cc2ccccc2)CC1	i	0.75	-1	3	73*
CC(C)OC(=O)c1cc2c(ccn2C)n1CC(=O)N(Cc1ccccc1)c1ccccc1	i	0.82	0	4	42

Screening data: PubChem BioAssay, several laboratories
